According to PMC11559620 (Science Advances, 2024):
Changes are numbered by the printed parent chain. In names and notes the source's numbering stands. Ends that are not written are not given here.

Tests used:
CML18 [1] = target: T1, CML18 (Arabidopsis thaliana, UniProt Q9M8U1); test: Isothermal titration calorimetry, CBD peptide; format: binding
T1 sequence (Q9M8U1 1-165): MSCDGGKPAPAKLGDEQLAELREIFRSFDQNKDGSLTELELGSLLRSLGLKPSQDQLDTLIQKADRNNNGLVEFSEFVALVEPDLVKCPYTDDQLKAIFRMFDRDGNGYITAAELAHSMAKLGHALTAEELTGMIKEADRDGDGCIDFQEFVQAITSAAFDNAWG
Method in brief: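 ITC at 25°C: 200 μM CML18 was titrated into 20 μM CBD peptide in 2-μl injections at 150-s intervals, stirred at 750 rpm, in buffer C (pH 6.3) or D (pH 8.3), with 18 μM EGTA or 180 μM Ca2+. Heats from ligand-into-buffer controls were subtracted. Two titrations were run for each of two independent protein preparations.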

CML18 [2] = target: T1, CML18; test: Far-UV circular dichroism of CML18:CML-BD complex; format: binding
Method in brief: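 Far-UV CD (320–202 nm, 20°C, 1.0-mm quartz cuvette) of decalcified CML18, the synthetic CBD peptide, and a 1:1 protein:peptide mixture, each at pH 6.3 and 8.3. The spectrum expected for non-interacting samples was calculated as the sum of the two individual spectra and compared with the mixture.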

yeast vacuoles = test: Vacuolar pH of yeast by BCECF-AM; format: cell-based, Saccharomyces cerevisiae; settings: n = 8
CML18 [3] = test: Bimolecular fluorescence complementation, interaction with CML18; format: cell-based, Arabidopsis; settings: leaves of N. benthamiana
Method in brief: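 Agrobacterium GV3101 carrying BiFC constructs was co-infiltrated with a p19-transformed strain into 5- to 6-week-old N. benthamiana leaves. Full-length NHX1 or NHX2 and CML18 were each fused to complementary halves of eYFP. Empty pSPYCE(M) served as negative control. The lower epidermis was imaged by confocal microscopy (515-nm laser, 60× objective) under constant imaging settings, using a YFP filter.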

CML18 [4] = test: Yeast two-hybrid assay, interaction with CML18; format: cell-based, Arabidopsis; settings: for interaction with CML18 (Y2H): C-terminal cytosolic fragments, selective YNB media
Method in brief: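 Strain AH109 was cotransformed with NHX C-terminal fragments in pGBKT7 (GAL4 BD) and CML17 or CML18 in pGADT7 (GAL4 AD), selected on YNB-Trp-Leu. Cultures were grown at 28°C to saturation (OD600 ~2), then 5-μl drops of 10-fold dilutions were spotted on YNB-Trp-Leu, -His-Trp-Leu and -Ade-Trp-Leu. Plates were incubated at 28°C for 3–4 days. p53/pSV40 served as positive control, empty vectors as negative.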

AXT3K strain = test: Complementation assay, hygromycin B resistance of yeast AXT3K; format: cell-based, Saccharomyces cerevisiae; settings: YPD + HygB (50 μg/ml), 30°C
NHX1 = settings: ref [15]; cited from earlier work
Tryptophan = format: physicochemical
Method in brief: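 Decalcified CML18 was dialysed into buffer C (20 mM MES pH 6.3) or D (20 mM tris pH 8.3), both with 80 mM KCl, 5 mM NaCl, 2 mM DTT. Samples of 10 μl at 25 μM were loaded into UV capillaries and heated from 35 to 95°C at […]. The initial Trp emission ratio (350/330 nm) was taken at the start. For Ca2+ titrations, 20 μM EGTA was kept constant.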

[5] = Far-UV circular dichroism of CML18; format: physicochemical
Method in brief: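 CML18 was decalcified by dialysis against 20 mM EGTA, then re-dialysed into EGTA-free buffer C (20 mM MES pH 6.3, 80 mM KCl, 5 mM NaCl, 2 mM DTT) or buffer D (same, with 20 mM tris pH 8.3). Far-UV CD spectra (320–202 nm) were recorded at 0.2 mg/ml, 20°C, 1.0-mm quartz cuvette, with 180 μM Ca2+ or 18 μM EGTA.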

C terminus of NHX1 = test: Yeast two-hybrid assay, dimerization with C terminus of NHX1; format: cell-based, Arabidopsis; settings: fig. S2; cytosolic C-terminal domains

With “DSIRGFLTRPTRTVHYYWRQFDDSFMRPVFGGR [CML-BD]” the “complex formation with CML18” value (CML18 [1]; pH 6.3, presence of Ca2+) was “high-affinity complex is formed”, the “CML-BD binding sites per CML18 monomer” value (CML18 [1]; pH 6.3, model fit, equal affinity) was “two CML-BD binding sites with equal affinity per CML18 monomer” and the “helical content in solution” value (CML18 [2]; far-UV CD, 20°C, peptide alone) was “no helical content”. The “binding of CML18 to CBD peptide, pH dependence” value (CML18 [2]; far-UV CD, pH 6.3 versus 8.3) was “mostly favored at acidic pH”, the “α-helical content of the mixture with CML18” value (CML18 [2]; pH 6.3, 1:1 protein:peptide, far-UV CD, relative to CML18 alone) was “increased α-helical content” and the “interaction with CML18” value (CML18 [2]; pH 8.3, absence of Ca2+) was “no interaction is observed”. The “helicity of the mixture with CML18” value (CML18 [2]; pH 8.3, 1:1 protein:peptide, far-UV CD) was “only a small increase in helicity”.

In the case of “NHX1∆CBD: NHX1 with the CBD deleted (residues S486 to G516)”, the “vacuolar pH (pHvac)” value (yeast vacuoles) is reported as “overly acidic”, the “interaction with CML18 (BiFC)” value (CML18 [3]) is reported as “lost the interaction with CML18” and the “interaction with CML18 (Y2H)” value (CML18 [4]) is reported as “tested negative”.

B1: W502A: NHX1 mutant in the CBD (protein, UniProt Q68KI4 1-538, looked up, variant W502A)
Sodium/hydrogen exchanger 1: MLDSLVSKLPSLSTSDHASVVALNLFVALLCACIVLGHLLEENRWMNESITALLIGLGTGVTILLISKGKSSHLLVFSEDLFFIYLLPPIIFNAGFQVKKKQFFRNFVTIMLFGAVGTIISCTIISLGVTQFFKKLDIGTFDLGDYLAIGAIFAATDSVCTLQVLNQDETPLLYSLVFGEGVVNDATSVVVFNAIQSFDLTHLNHEAAFHLLGNFLYLFLLSTLLGAATGLISAYVIKKLYFGRHSTDREVALMMLMAYLSYMLAELFDLSGILTVFFCGIVMSHYTWHNVTESSRITTKHTFATLSFLAETFIFLYVGMDALDIDKWRSVSDTPGTSIAVSSILMGLVMVGRAAFVFPLSFLSNLAKKNQSEKINFNMQVVIWWSGLMRGAVSMALAYNKFTRAGHTDVRGNAIMITSTITVCLFSTVVFGMLTKPLISYLLPHQNATTSMLSDDNTPKSIHIPLLDQDSFIEPSGNHNVPRPDSIRGFLTRPTRTVHYYARQFDDSFMRPVFGGRGFVPFVPGSPTERNPPDLSKA
For B1, the “HygB resistance / protein activity in AXT3K” value (AXT3K strain) was “inactive” and the “interaction with CML18 (Y2H)” value (CML18 [4]) was “essential for the interaction”.

B2: H479L: NHX1 mutant outside the CBD, control (protein, UniProt Q68KI4 1-538, looked up, variant H479L)
Sodium/hydrogen exchanger 1: B1 Sodium/hydrogen exchanger 1 with H479L, A502W
With B2 the “vacuolar pH (pHvac)” value (yeast vacuoles) was “no substantial differences” and the “HygB resistance / protein activity in AXT3K” value (AXT3K strain) was “supported grow”.

B3: Y286A (protein, UniProt Q68KI4 1-538, looked up, variant Y286A)
Sodium/hydrogen exchanger 1: B1 Sodium/hydrogen exchanger 1 with Y286A, A502W
In the case of B3, the “HygB resistance / protein activity in AXT3K” value (AXT3K strain) is reported as “inactive”.

B4: H285L (protein, UniProt Q68KI4 1-538, looked up, variant H285L)
Sodium/hydrogen exchanger 1: B1 Sodium/hydrogen exchanger 1 with H285L, A502W
In the case of B4, the “HygB resistance / protein activity in AXT3K” value (AXT3K strain) is reported as “inactive”.

B5: H479L-H499L (protein, UniProt Q68KI4 1-538, looked up, variant H479L H499L)
Sodium/hydrogen exchanger 1: B1 Sodium/hydrogen exchanger 1 with H479L, H499L, A502W
With B5 the “vacuolar pH (pHvac)” value (yeast vacuoles) was “no substantial differences” and the “HygB resistance / protein activity in AXT3K” value (AXT3K strain) was “supported grow”.

B6: H499L: NHX1 mutant within the CBD (protein, UniProt Q68KI4 1-538, looked up, variant H499L)
Sodium/hydrogen exchanger 1: B1 Sodium/hydrogen exchanger 1 with H499L, A502W
With B6 the “vacuolar pH (pHvac)” value (yeast vacuoles) was “no substantial differences”, the “HygB resistance / protein activity in AXT3K” value (AXT3K strain) was “supported grow” and the “interaction with CML18 (Y2H)” value (CML18 [4]) was “not as strong as with the WT NHX1”. For the same molecule, the “growth of cells coexpressing CML18 (Y2H)” value (CML18 [4]; YNB-His) was “able to grow” and the “growth of cells coexpressing CML18 (Y2H)” value (CML18 [4]; YNB-His-Ade) was “not in the more stringent media YNB-His-Ade”.

B7: D506A: NHX1 mutant in the CBD (protein, UniProt Q68KI4 1-538, looked up, variant D506A)
Sodium/hydrogen exchanger 1: B1 Sodium/hydrogen exchanger 1 with A502W, D506A
With B7 the “HygB resistance / protein activity in AXT3K” value (AXT3K strain) was “inactive” and the “interaction with CML18 (Y2H)” value (CML18 [4]) was “essential for the interaction”.

B8: CML18: calmodulin-like protein of Arabidopsis, At3g03000 (protein)
chain: T1 sequence (Q9M8U1 1-165)
modifications: left off: cYFP (C-terminal half of YFP), C-terminal, kept
In the case of B8, the “effect on K+/H+ and Na+/H+ exchange rates of NHX1” value (NHX1) is given as “inhibition”, the “effect on K+/H+ transport by NHX1” value (NHX1) is given as “inhibit” and the “W164 fluorescence red shift” value (Tryptophan; pH 6.3 versus pH 8.3, 350/330 nm, 25 μM CML18) is given as “remarkable red shift”. For the same molecule, the “CD spectrum change upon addition of Ca2+ or EGTA” value ([5]; 180 μM Ca2+ or 18 μM EGTA, pH 6.3 and 8.3) was “no noticeable changes in the spectrum” and the “CD peak at 222 nm” value ([5]; pH 6.3 compared to pH 8.3, 0.2 mg/ml, 20°C) was “clear increase of the peak at 222 nm at pH 6.3 compared to pH 8.3”.

B9: CML18-D161N (protein, UniProt Q9M8U1 1-165, looked up, variant D161N)
Probable calcium-binding …: T1 sequence (Q9M8U1 1-165) with D161N
In the case of B9, the “350-nm/330-nm emission ratio, pH dependence” value (Tryptophan; pH 6.3 and 8.3) is reported as “remained constant regardless of pH” and the “far-UV CD spectrum compared with WT at pH 6.3” value ([5]; fig. S6) is reported as “nearly identical to that of the WT protein at pH 6.3”.

B10: NHX2: vacuolar exchanger; C-terminal residues G434 to P546 in Y2H (protein, UniProt Q56XP4 434-546, looked up, fragment)
chain: GMLTKPLIRYLMPHQKATTSTTSMLSDDSTPKSIHIPLLDGEQLDSFELPGSHQDVPRPNSLRGFLMRPTRTVHYYWRQFDDAFMRPVFGGRGFVPFVPGSPTERSSHDLSKP
With B10 the “HygB resistance / protein activity in AXT3K” value (AXT3K strain) was “suppressed the HygB sensitivity”, the “interaction with CML18 (BiFC)” value (CML18 [3]) was “interacted with CML18” and the “interaction with CML18 (Y2H)” value (CML18 [4]) was “strongly”. For the same molecule, the “homodimerization / heterodimerization (Y2H)” value (C terminus of NHX1) was “positive results”.

B11: NHX4: vacuolar exchanger; C-terminal residues T437 to C529 in Y2H (protein)
chain: TKPLVNYLLPQDASHNTGNRGKRTEPGSPKEDATLPLLSFDESASTNFNRAKDSISLLMEQPVYTIHRYWRKFDDTYMRPIFGGPRRENQPEC
modifications: left off: Gal4 DNA-binding domain (vector pGBKT7), end not stated, kept
With B11 the “interaction with CML18 (Y2H)” value (CML18 [4]) was “strongly”.
